Screens as filed in PubChem BioAssay.
TRPC4 potent = allosteric potentiators of mouse TRPC4 channel; Q9QUQ5; HEK293 TRPC4beta/mu-opioid, DAMGO EC20, Fluo-4 Ca2+ flux; hits give high values; B-score at 10 µM; 0.42% of 310,000 active;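 active means B-score of calcium response area above 5 SD of library B-scores, with initial fluorescence ratio within 5 SD of library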;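 further: B-score of integrated fluorescence ratio over time as area under calcium response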
Target sequence (Q9QUQ5 whole entry, looked up): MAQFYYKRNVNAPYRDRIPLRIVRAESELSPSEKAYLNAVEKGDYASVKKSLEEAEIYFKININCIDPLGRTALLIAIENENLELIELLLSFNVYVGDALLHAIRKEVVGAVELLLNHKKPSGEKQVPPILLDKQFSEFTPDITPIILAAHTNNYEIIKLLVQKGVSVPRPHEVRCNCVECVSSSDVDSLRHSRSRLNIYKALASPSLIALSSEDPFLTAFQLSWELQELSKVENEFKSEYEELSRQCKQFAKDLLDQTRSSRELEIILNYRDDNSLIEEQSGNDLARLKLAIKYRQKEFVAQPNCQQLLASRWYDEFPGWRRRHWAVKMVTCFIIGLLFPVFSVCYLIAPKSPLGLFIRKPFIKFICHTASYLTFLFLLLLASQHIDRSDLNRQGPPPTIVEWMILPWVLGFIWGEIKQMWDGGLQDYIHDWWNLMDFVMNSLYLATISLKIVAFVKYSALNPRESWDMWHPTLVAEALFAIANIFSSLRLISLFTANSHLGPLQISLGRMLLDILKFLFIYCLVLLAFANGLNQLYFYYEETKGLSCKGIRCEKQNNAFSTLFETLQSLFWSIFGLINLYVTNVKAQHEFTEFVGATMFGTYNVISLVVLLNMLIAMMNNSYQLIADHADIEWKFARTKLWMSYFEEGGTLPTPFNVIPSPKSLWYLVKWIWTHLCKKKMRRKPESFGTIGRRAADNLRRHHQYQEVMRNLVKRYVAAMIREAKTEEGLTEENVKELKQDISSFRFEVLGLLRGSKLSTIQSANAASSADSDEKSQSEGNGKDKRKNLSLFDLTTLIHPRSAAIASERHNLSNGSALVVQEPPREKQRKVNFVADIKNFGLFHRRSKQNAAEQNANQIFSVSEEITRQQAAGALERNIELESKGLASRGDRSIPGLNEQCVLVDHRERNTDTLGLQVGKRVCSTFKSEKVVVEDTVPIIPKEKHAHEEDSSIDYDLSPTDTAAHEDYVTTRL
TRPC6 inh = inhibitors of mouse TRPC6 channel. HEK293-TRPC6, membrane potential dye, ACh-evoked depolarization; hits give low values. B-score at 10 µM. 1.1% of 310,000 active;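 active means B-score under library mean minus 3 SD, initial fluorescence not abnormally high, positive integrated signal ratio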;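 further: B-score derived from integrated fluorescence ratio over the kinetic read; more negative B-score means stronger inhibition of depolarization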
TRPC4 act = opens the mouse TRPC4 cation channel; HEK293 TRPC4beta/mu-opioid, Fluo4 calcium fluorescence; hits give high values; Q9QUQ5; 0.49% of 310,000 active; B-score at 10 µM;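 active means B-score above 5 SD of library B-scores, and initial fluorescence ratio not above library mean plus 5 SD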;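 further: positive B-score marks a calcium rise read as TRPC4 activation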
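Technique: kinetic Fluo4 calcium fluorescence; Test system: TRPC4beta and mu-opioid receptor HEK293 stable cells; Measure: B-scored integrated calcium fluorescence ratio; Benchmarks: low control buffer alone, high control maximal DAMGO; Schedule: 45 min room-temperature Fluo4 loading, 110 s read.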
TRPC6 act = activators of mouse TRPC6 channel; Q61143; 0.13% of 310,000 active; AID 2550; B-score at 10 µM; HEK293-TRPC6 membrane potential dye fluorescence; hits give high values;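 active means B-score of the integrated fluorescence ratio above library mean plus 3 SD, and starting fluorescence ratio within library mean plus 5 SD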;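 further: higher score means more depolarization so channel activation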
TRPC4 inh = TRPC4 (mouse) channel inhibition; B-score at 10 µM; AID 2247; HEK293 TRPC4beta/mu-opioid, DAMGO-evoked Fluo4 calcium flux; hits give low values; 0.39% of 300,000 active;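 active means B-score over 3 SD under the library average, no early fluorescence shift, positive overall ratio signal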
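Material: HEK293 cells with stable TRPC4beta plus mu-opioid receptor expression / Probe or stimulus: DAMGO in two steps, submaximal then maximal / Compound: single concentration per test compound / Technique: kinetic Fluo4 fluorescence imaging of calcium influx / Read-out: per-well B score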
TRPC4 spec 2 = second selectivity test of TRPC6 inhibitors: effect on mouse TRPC4; shares compounds with TRPC6 inh; inhibition, % at 10 µM; AID 2776; 42% of 920 active; HEK293 TRPC4/MOR, membrane potential dye fluorescence; channel activated by saturating DAMGO dose;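 active means compounds whose fluorescence signal differed from control wells by over 3 SD, either direction, in both duplicate plates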
TRPC4 spec = selectivity of TRPC6 inhibitors: effect on mouse TRPC4. HEK293 TRPC4/mu-opioid, membrane potential fluorescence. AID 2777. activity change, negative = inhibition, % at 10 µM. shares compounds with TRPC6 inh. 61% of 920 active;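 active means rise or fall in signal beyond 3 SD of buffer-only wells in both replicate plates, either sign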;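 further: integrated kinetic ratio of fluorescence range over baseline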
HEK293 MPD ctr 2-1 = parental HEK293 nonspecific activity of TRPC6 inhibitors, second screen | shares compounds with TRPC6 inh | parental HEK293 membrane potential dye fluorescence; maximal acetylcholine challenge after compound addition | signal change vs control, % at 10 µM | 31% of 920 active;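 active means membrane potential signal moving either way by over 3 SD of the maximum-effect control, in both duplicate plates, meaning non-specific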
HEK293 MPD ctr-1 = checks TRPC6 inhibitor effects in parental HEK293 cells | shares compounds with TRPC6 inh | parental HEK293 membrane potential dye fluorescence | membrane potential signal change, % at 10 µM | 60% of 920 active;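 active means membrane potential signal shifting up or down by more than 3 SD of buffer-only wells, on both duplicate plates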
HEK293 MPD ctr-2 = counter-screen for TRPC6 modulators: effect in parental HEK293 cells; shares compounds with TRPC6 inh; membrane potential dye fluorescence; membrane potential signal change, % at 10 µM; 51% of 2,400 active;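 active means membrane potential signal moves up or down beyond 5 SD from buffer-only wells, on both duplicate plates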
HEK293 MPD ctr 2-2 = parental HEK293 nonspecific activity of TRPC6 modulators, second screen. shares compounds with TRPC6 inh. membrane potential dye fluorescence; after compound, maximal acetylcholine stimulation. inhibition, % at 10 µM. 14% of 2,400 active;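 active means membrane potential signal drops by more than 5 SD from the mean control signal, in both duplicate plates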;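 further: plate controls were acetylcholine ECmax control wells for no effect and buffer only wells for full effect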
TRPC4/MOR mod = tests whether TRPC6 modulators also affect mouse TRPC4; shares compounds with TRPC6 inh; HEK293 TRPC4/mu-opioid, membrane potential fluorescence; percent change from control (negative = decrease, positive = increase), % at 10 µM; 69% of 2,400 active; AID 488927;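 active means membrane potential signal moved up or down beyond 5 SD of buffer control wells, in both duplicate plates, actives on both sides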;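 further: plate controls were assay buffer wells for no effect and DAMGO maximal-effect wells for full effect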
TRPC4 ctr inh 2 = second check of whether TRPC6 modulators also affect mouse TRPC4; shares compounds with TRPC6 inh; HEK293 TRPC4/mu-opioid, membrane potential dye fluorescence; stimulated with maximal-effect DAMGO; inhibition, % at 10 µM; 55% of 2,400 active; AID 488928;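 active means drop in membrane potential signal beyond 5 SD of the control wells in both duplicate plates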;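 further: TRPC4 counter screen for TRPC6 hits run under conditions tuned for TRPC6 not TRPC4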
TRPC6 inh conf = mouse TRPC6 inhibitor confirmation | shares compounds with TRPC6 inh | HEK293-TRPC6, membrane potential dye, ACh-evoked depolarization | inhibition, % at 10 µM | 43% of 3,300 active | AID 488960;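 active means fluorescence ratio falls more than 5 SD below the full-stimulation control mean, in both duplicate runs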;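 further: integrated fluorescence ratio of peak minus minimum over baseline after agonist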
TRPC6 act confirm = confirmation of mouse TRPC6 activators | shares compounds with TRPC6 inh | HEK293-TRPC6 membrane potential dye fluorescence, FDSS | activation, % at 10 µM | 11% of 2,800 active | AID 488961;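 active means ratio signal rise beyond 5 SD above unstimulated control wells' mean, seen in both duplicate runs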;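 further: plate controls were buffer EC0 wells for no effect and acetylcholine ECmax response for full effect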
Numbers without * were called inactive. Compounds with a hit are over-represented: about 2.3% of the library has one in this group of screens.

For CC(C)C(=O)Nc1c2c(nn1-c1ccc([N+](=O)[O-])cc1)CS(=O)(=O)C2 the results were TRPC4 potent inactive, TRPC6 inh inactive, TRPC4 act inactive, TRPC6 act inactive and TRPC4 inh inactive.
O=C(N/N=C/c1ccc2c(c1)OCO2)C(=O)Nc1cccc(Cl)c1 was read as TRPC4 potent inactive, TRPC6 inh inactive, TRPC4 act inactive, TRPC6 act inactive and TRPC4 inh inactive.
`Cc1ccn2cc(-c3ccc4c(c3)NC(=O)CO4)nc2c1` gave TRPC4 potent inactive, TRPC6 inh inactive, TRPC4 act inactive, TRPC6 act inactive and TRPC4 inh inactive.
`Cc1ccc(COC(=O)NCc2cccnc2)cc1` gave TRPC4 potent inactive, TRPC6 inh inactive, TRPC4 act inactive, TRPC6 act inactive and TRPC4 inh inactive.
For Cc1ccc(C)c(N2CCN(CCCNC(=O)Cn3cc4c(n3)CCC(C)C4)CC2)c1 (centres undefined) the results were TRPC4 potent inactive, TRPC6 inh inactive, TRPC4 act inactive, TRPC6 act 13.9*, TRPC4 inh inactive, HEK293 MPD ctr-2 93.5%*, HEK293 MPD ctr 2-2 inactive, TRPC4/MOR mod 15.5%*, TRPC4 ctr inh 2 61.5%*, TRPC6 inh conf inactive and TRPC6 act confirm inactive.
Screening CN(C)CC#CCC(O)(c1ccccc1)C1CCCCC1 (centres undefined) returned TRPC4 potent inactive, TRPC6 inh -6.53*, TRPC4 act inactive, TRPC6 act inactive, TRPC4 inh inactive, HEK293 MPD ctr-2 inactive, HEK293 MPD ctr 2-2 105.0%*, TRPC4/MOR mod 19.5%*, TRPC4 ctr inh 2 36.0%*, TRPC6 inh conf 78.5%* and TRPC6 act confirm inactive.
Screening O=C(NC1CCCCC1)C(c1ccccc1)N(Cc1ccco1)C(=O)c1csnn1 (centres undefined) returned TRPC4 potent inactive, TRPC6 inh inactive, TRPC4 act inactive, TRPC6 act inactive and TRPC4 inh inactive.
Screening Cc1ccc(C(C(=O)NC2CCCCC2)N(Cc2ccco2)C(=O)Cn2cnc3ccccc32)cc1 (centres undefined) returned TRPC4 potent inactive, TRPC6 inh inactive, TRPC4 act inactive, TRPC6 act 16.8*, TRPC4 inh inactive, HEK293 MPD ctr-2 inactive, HEK293 MPD ctr 2-2 inactive, TRPC4/MOR mod 121.5%*, TRPC4 ctr inh 2 inactive, TRPC6 inh conf inactive and TRPC6 act confirm 30.0%*.
